From ChEMBL document CHEMBL4825662 (J Med Chem, 2021)
Converted amounts (≈) assume the structure as drawn. One block for each compound: values may come before it.

Experiments:
[1] = system: Human orthopneumovirus; test: Antiviral activity against Respiratory syncytial virus A2 infected in African green monkey Vero cells by Plaque reduction assay; format: functional, organism-based
[2] = Cytotoxicity against African green monkey Vero cells by MTT assay; format: cell-based; conditions: chlorocebus sabaeus
In short: (§1)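 Viability was assessed by MTT after culture with compound at 0.01 nM to 100 μM, run in parallel with plaque reduction assays. Values are the average of at least two testing occasions.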

[3] = Cytotoxicity against human HepG2 cells by MTT assay; format: cell-based; in short: as §1
[4] = Half life in Sprague-Dawley rat liver microsomes preincubated followed by NADPH addition and measured up to 45 mins by LC-MS/MS analysis; format: ADME, Microsome
[5] = Apparent permeability across apical to basolateral side in MDCK-MDR1 cells at 10 uM measured at 60 mins by LC-MS/MS analysis; format: ADME, cell-based, Canis lupus familiaris; conditions: dog, MDCK-MDR1
[6] = Half life in CD1 mouse at 10 mg/kg, po measured after 0.083 to 24 hrs by UHPLC-TOF method; format: ADME, organism-based; conditions: in vivo, time 0.083-24 hrs
[7] = Tmax in CD1 mouse at 10 mg/kg, po measured after 0.083 to 24 hrs by UHPLC-TOF method; format: ADME, organism-based; conditions: in vivo, time 0.083-24 hrs
In short: (§2)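 Male CD-1 mice, acclimatized and individually housed, dosed IV and PO as amorphous-solid suspension. Terminal cardiac-puncture blood into heparinized tubes on wet ice, centrifuged at 4 °C within 15 min; plasma snap-frozen at −20 °C. IV arm sampled 2 min–24 h, oral arm 5 min–24 h. Plasma analysed by UHPLC-quadrupole-TOF MS.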

[8] = system: Human orthopneumovirus; test: Antiviral activity against Respiratory syncytial virus A2 infected in human Huh7 cells by Plaque reduction assay; format: functional, organism-based; conditions: A2, Huh-7
In short: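 Huh-7 cells were infected with RSV strain A2 in the presence of compound. Values are the average of at least two testing occasions.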

[9] = Intrinsic clearance in human liver microsomes preincubated followed by NADPH addition and measured up to 45 mins by LC-MS/MS analysis; format: ADME, Microsome
[10] = Intrinsic clearance in Beagle dog liver microsomes preincubated followed by NADPH addition and measured up to 45 mins by LC-MS/MS analysis; format: ADME, Canis lupus familiaris, Microsome
[11] = Volume of distribution at steady state in CD1 mouse at 1 mg/kg, iv measured after 0.083 to 24 hrs by UHPLC-TOF method; format: ADME, organism-based; conditions: in vivo, time 0.083-24 hrs, read-out: Vdss; in short: as §2
[12] = Thermodynamic solubility in PBS at 1 to 100 uM at pH 7.4 by HPLC-UV method; format: physicochemical; conditions: dose 1-100 µM, read-out: Therm_solubility
[13] = Apparent permeability across basolateral side to apical side in MDCK-MDR1 cells at 10 uM measured at 60 mins by LC-MS/MS analysis; format: ADME, cell-based, Canis lupus familiaris; conditions: dog
[14] = Half life in Beagle dog liver microsomes preincubated followed by NADPH addition and measured up to 45 mins by LC-MS/MS analysis
[15] = Efflux ratio of apparent permeability in MDCK-MDR1 cells at 10 uM measured at 60 mins by LC-MS/MS analysis; format: ADME, cell-based, Canis lupus familiaris; conditions: dog, MDCK-MDR1
[16] = Clearance in CD1 mouse at 1 mg/kg, iv measured after 0.083 to 24 hrs by UHPLC-TOF method; format: ADME, organism-based; conditions: in vivo, time 0.083-24 hrs
[17] = Oral bioavailability in CD1 mouse at 10 mg/kg measured after 0.03 to 24 hrs by UHPLC-TOF method; format: ADME, organism-based; conditions: in vivo, time 0.03-24 hrs; in short: as §2
[18] = Half life in human liver microsomes preincubated followed by NADPH addition and measured up to 45 mins by LC-MS/MS analysis; format: ADME, Microsome
[19] = Intrinsic clearance in Sprague-Dawley rat liver microsomes preincubated followed by NADPH addition and measured up to 45 mins by LC-MS/MS analysis; format: ADME, Microsome
[20] = Cmax in CD1 mouse at 10 mg/kg, po measured after 0.083 to 24 hrs by UHPLC-TOF method; format: ADME, organism-based; set-up: route oral, time 0.083-24 hrs, dose 10 mg/kg; conditions: in vivo
[21] = target: Fusion glycoprotein F0 (Human respiratory syncytial virus A (strain A2), UniProt P03420); test: Inhibition of Respiratory syncytial virus fusion protein
In short: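 293T cells cotransfected with codon-optimized RSV A2 F plasmid and a GAL4-responsive luciferase reporter, mixed after 24 h with a second 293T population expressing GAL4-NF-κB transactivator. Threefold serial compound dilutions present during mixing; F-mediated fusion read as luciferase after 24 h. IC₅₀ averaged over at least two testing occasions.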

[22] = system: Human orthopneumovirus; test: Antiviral activity against Respiratory syncytial virus A2 by Plaque reduction assay; format: functional, organism-based
In short: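 Vero cells were infected with RSV A2 for 48 h with compound at 0.01 nM to 100 μM. Plaques were detected by immunostaining. Values are the average of at least two testing occasions.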

[23] = Cytotoxicity against human Hep2 cells; format: cell-based; conditions: HEp-2 cells
In short: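 Hep2 cells were cultured in parallel with the plaque assays at compound concentrations of 0.01 nM to 100 μM. Viability was read by MTT, CellTox green or CellTiter-Glo.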

[24] = system: Human orthopneumovirus; test: Antiviral activity against Respiratory syncytial virus A2 infected in human Hep2 cells by Plaque reduction assay; format: functional, organism-based; conditions: A2, HEp-2
In short: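 Hep2 cells were infected with RSV strain A2 in the presence of compound. Plaques were detected by immunostaining after 48 h. Values are the average of at least two testing occasions.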

Chain of Fusion glycoprotein F0 (P03420 26-109 limits assumed): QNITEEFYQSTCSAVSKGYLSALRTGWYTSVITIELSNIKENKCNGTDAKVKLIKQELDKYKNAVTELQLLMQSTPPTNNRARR
Chain of Fusion glycoprotein F0 (P03420 137-574 limits assumed): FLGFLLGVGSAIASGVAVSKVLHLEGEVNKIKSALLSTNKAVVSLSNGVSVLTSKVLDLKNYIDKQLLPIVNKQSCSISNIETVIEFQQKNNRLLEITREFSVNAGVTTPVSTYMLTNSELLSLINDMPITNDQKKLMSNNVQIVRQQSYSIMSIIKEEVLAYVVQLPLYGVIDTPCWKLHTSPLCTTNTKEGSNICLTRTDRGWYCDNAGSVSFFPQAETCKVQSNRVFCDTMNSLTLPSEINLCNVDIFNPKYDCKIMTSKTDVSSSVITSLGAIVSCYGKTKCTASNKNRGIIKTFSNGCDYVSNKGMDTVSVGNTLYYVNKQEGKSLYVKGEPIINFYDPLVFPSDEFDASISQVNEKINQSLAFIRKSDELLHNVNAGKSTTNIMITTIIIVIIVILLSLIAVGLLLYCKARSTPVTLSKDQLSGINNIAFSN

- EC50 [1]: 3400 nM
Structure (SMILES): CC(C)CCn1c(CN2C(=O)C3(CC3)Cc3ccccc32)nc2cc(CN)ccc21
- CC50 [2]: 33400 nM

- EC50 [1]: 580 nM
Structure (SMILES): CC(C)CCn1c(CN2C(=O)C3(CCCC3)c3ccccc32)nc2cc(CN)ccc21
- CC50 [2]: 9940 nM

- EC50 [1]: 14000 nM
Structure (SMILES): CC(C)CCn1c(CN2C(=O)C3(CCCC3)Cc3ccccc32)nc2cc(CN)ccc21
- CC50 [2]: 11500 nM

- EC50 [1]: 240 nM
Structure (SMILES): CC(C)CCn1c(CN2C(=O)C3(CCC3)c3ccccc32)nc2cc(CN)ccc21
- CC50 [2]: 13800 nM

- EC50 [1]: 6.7 nM
Structure (SMILES): CC(C)CCn1c(CN2C(=O)C3(CC3)c3ccc(Cl)cc32)nc2cc(CN)ccc21
- CC50 [2]: 4500 nM

- EC50 [1]: 25.4 nM
Structure (SMILES): CC(C)CCn1c(CN2C(=O)C3(CC3)c3cc(Cl)ccc32)nc2cc(CN)ccc21
- CC50 [2]: 710 nM

Continued, compound first:

Structure (SMILES): N#Cc1ccc2c(c1)nc(CN1C(=O)C3(CC3)c3ccc(F)cc31)n2CCCC(F)(F)F
- CC50 [3]: 23700 nM
- EC50 [1]: 444 nM

Structure (SMILES): NCc1ccc2c(c1)nc(CN1C(=O)C3(CC3)c3ccc(F)cc31)n2C1CCC(O)CC1 (centres undefined)
- half-life [4]: 2.45 h
- CC50 [3]: > 25000 nM
- Papp A→B at 1 h, 10 µM [5]: 0.1 ×10⁻⁶ cm/s
- half-life [6]: 0.9 h
- Tmax [7]: 0.1 h
- EC50 [8]: 1.6 nM
- intrinsic clearance (CLint) [9]: 4.6 µL/min
- intrinsic clearance [10]: 5.02 µL/min
- Vd [11]: 3.8 L/kg
- solubility thermodynamic [12]: 313 µM (≈ 136 µg/mL)
- Papp B→A at 1 h, 10 µM [13]: 2.8 ×10⁻⁶ cm/s
- half-life [14]: 4.6 h
- efflux ratio at 1 h, 10 µM [15]: 21
- clearance [16]: 82.7 mL/min/kg
- bioavailability [17]: 4.4%
- half-life [18]: 5 h
- Microsomal intrinsic clearance [19]: 9.4 µL/min
- Cmax [20]: 47.8 ng/mL

Structure (SMILES): CC(C)CCn1c(CN2C(=O)C3(CC3)c3ccncc32)nc2cc(CN)ccc21
- IC50 [21]: 0.9 nM
- EC50 [22]: 2.1 nM

Structure (SMILES): CC(=O)N1CC2(C1)C(=O)N(Cc1nc3cc(CN)ccc3n1CCC(C)C)c1ccccc12
- IC50 [21]: 1.1 nM
- EC50 [22]: 2.2 nM

Structure (SMILES): CC(C)CCn1c(CN2C(=O)C3(CC3)c3cccnc32)nc2cc(CN)ccc21
- IC50 [21]: 0.9 nM
- half-life [6]: 1 h
- Tmax [7]: 2 h
- intrinsic clearance (CLint) [9]: 177 µL/min
- intrinsic clearance [10]: 71.3 µL/min
- Vd [11]: 4.5 L/kg
- Papp B→A at 1 h, 10 µM [13]: 0.1 ×10⁻⁶ cm/s
- EC50 [22]: 4.1 nM
- clearance [16]: 81.1 mL/min/kg
- bioavailability [17]: 18.1%
- Microsomal intrinsic clearance [19]: 328 µL/min
- Cmax [20]: 200 ng/mL

Structure (SMILES): CC(=O)NCc1ccc2c(c1)nc(CN1C(=O)C3(CC3)c3ccc(F)cc31)n2CCCC(F)(F)F
- CC50 [23]: > 20000 nM
- EC50 [24]: 107 nM

Structure (SMILES): O=C(O)c1ccc2c(c1)nc(CN1C(=O)C3(CC3)c3ccc(F)cc31)n2CCCC(F)(F)F
- CC50 [3]: > 25000 nM
- EC50 [1]: 10200 nM

Structure (SMILES): CCNC(=N)c1ccc2c(c1)nc(CN1C(=O)C3(CC3)c3ccc(F)cc31)n2CCCC(F)(F)F
- CC50 [3]: > 25000 nM
- EC50 [1]: 454 nM
